Data taken from ChEMBL document CHEMBL4689842, “EUbOPEN Chemogenomics Library wave 1” (2021).

Columns and labels:
Type in all cases: toxicity, cell-based
U2OS [1] = assay: Multiplex assay against U2OS; conditions: human
Method in brief: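 With compound added, live cells were imaged on a CQ1 microscope at 37°C and 5% CO2; staining with Hoechst33342, BioTracker Green Microtubule Cytoskeleton Dye, MitoTracker Red and Annexin V Alexa Fluor 680 had been done at seeding. The CellPathfinder machine-learning gating scheme split cells into Hoechst high-intensity objects or normal cells, normal cells into healthy, pyknosed or fragmented nuclei, and pyknosed cells into mitotic or apoptotic. The tubulin, mitochondrial-mass and membrane-permeability phenotypes are per cents of healthy-nucleus cells.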

HEK-293T = assay: Incucyte cell viability with HEK293T; conditions: human, 10 µM, compound concentration 10 uM; note: filed as whole numbers so only -1 and 0 and 1 occur
Fibroblast = assay: Incucyte cell viability with human fibroblast; conditions: 10 µM, compound concentration 10 uM; note: filed as whole numbers so only -1 and 0 and 1 occur
U2OS [2] = assay: Incucyte cell viability with U2OS; conditions: human, 10 µM, compound concentration 10 uM; note: filed as whole numbers so only -1 and 0 and 1 occur
[3] = 12 h, 1 µM, compound concentration 1 uM, replicate 1
[4] = 12 h, 1 µM, compound concentration 1 uM, replicate 2
[5] = 12 h, 10 µM, compound concentration 10 uM, replicate 1
[6] = 12 h, 10 µM, compound concentration 10 uM, replicate 2
[7] = 24 h, 1 µM, compound concentration 1 uM, replicate 1
[8] = 24 h, 1 µM, compound concentration 1 uM, replicate 2
[9] = 24 h, 10 µM, compound concentration 10 uM, replicate 1
[10] = 24 h, 10 µM, compound concentration 10 uM, replicate 2
[11] = 48 h, 1 µM, compound concentration 1 uM, replicate 1
[12] = 48 h, 1 µM, compound concentration 1 uM, replicate 2
[13] = 48 h, 10 µM, compound concentration 10 uM, replicate 1
[14] = 48 h, 10 µM, compound concentration 10 uM, replicate 2
[15] = 6 h, replicate number 1, timepoint 6 hours
[16] = 12 h, replicate number 1, timepoint 12 hours
[17] = 18 h, replicate number 1, timepoint 18 hours
[18] = 24 h, replicate number 1, timepoint 24 hours

In the case of `CC(C)[C@H](CO)Nc1nc(Nc2cccc(Cl)c2)c2ncn(C(C)C)c2n1` [PURVALANOLA], the “Population Apoptotic (%)” value (U2OS [1]; [3]) is reported as 58%, the “Population Fragmented Nuclei (%)” value (U2OS [1]; [3]) is reported as 13% and the “Population Healthy Nuclei (%)” value (U2OS [1]; [3]) is reported as 76%. The “Population Hoechst High Intensity Objects (%)” value (U2OS [1]; [3]) was 12%, the “Population Membrane Permeable-Phenotype (%)” value (U2OS [1]; [3]) was 1% and the “Population Mitochondria Different-Phenotype (%)” value (U2OS [1]; [3]) was 15%. For the same compound, the “Population Mitotic Cells (%)” value (U2OS [1]; [3]) was 41%, the “Population Normal (%)” value (U2OS [1]; [3]) was 87% and the “Population Pyknosed Nuclei (%)” value (U2OS [1]; [3]) was 10%. The “Population Tubulin-Different-Phenotype (%)” value (U2OS [1]; [3]) was 12%, the “Total Cell Count” value (U2OS [1]; [3]) was 212 and the “Population Apoptotic (%)” value (U2OS [1]; [4]) was 50%. The “Population Fragmented Nuclei (%)” value (U2OS [1]; [4]) was 8%, the “Population Healthy Nuclei (%)” value (U2OS [1]; [4]) was 88% and the “Population Hoechst High Intensity Objects (%)” value (U2OS [1]; [4]) was 10%. For the same compound, the “Population Membrane Permeable-Phenotype (%)” value (U2OS [1]; [4]) was 7%, the “Population Mitochondria Different-Phenotype (%)” value (U2OS [1]; [4]) was 21% and the “Population Mitotic Cells (%)” value (U2OS [1]; [4]) was 50%. The “Population Normal (%)” value (U2OS [1]; [4]) was 89%, the “Population Pyknosed Nuclei (%)” value (U2OS [1]; [4]) was 3% and the “Population Tubulin-Different-Phenotype (%)” value (U2OS [1]; [4]) was 15%. For the same compound, the “Total Cell Count” value (U2OS [1]; [4]) was 111, the “Population Apoptotic (%)” value (U2OS [1]; [5]) was 68% and the “Population Fragmented Nuclei (%)” value (U2OS [1]; [5]) was 23%. For the same compound, the “Population Healthy Nuclei (%)” value (U2OS [1]; [5]) was 55%, the “Population Hoechst High Intensity Objects (%)” value (U2OS [1]; [5]) was 13% and the “Population Membrane Permeable-Phenotype (%)” value (U2OS [1]; [5]) was 39%. The “Population Mitochondria Different-Phenotype (%)” value (U2OS [1]; [5]) was 96%, the “Population Mitotic Cells (%)” value (U2OS [1]; [5]) was 32% and the “Population Normal (%)” value (U2OS [1]; [5]) was 86%. The “Population Pyknosed Nuclei (%)” value (U2OS [1]; [5]) was 21%, the “Population Tubulin-Different-Phenotype (%)” value (U2OS [1]; [5]) was 100% and the “Total Cell Count” value (U2OS [1]; [5]) was 129. For the same compound, the “Population Apoptotic (%)” value (U2OS [1]; [6]) was 83%, the “Population Fragmented Nuclei (%)” value (U2OS [1]; [6]) was 13% and the “Population Healthy Nuclei (%)” value (U2OS [1]; [6]) was 79%. The “Population Hoechst High Intensity Objects (%)” value (U2OS [1]; [6]) was 7%, the “Population Membrane Permeable-Phenotype (%)” value (U2OS [1]; [6]) was 23% and the “Population Mitochondria Different-Phenotype (%)” value (U2OS [1]; [6]) was 95%. For the same compound, the “Population Mitotic Cells (%)” value (U2OS [1]; [6]) was 16%, the “Population Normal (%)” value (U2OS [1]; [6]) was 92% and the “Population Pyknosed Nuclei (%)” value (U2OS [1]; [6]) was 6%. For the same compound, the “Population Tubulin-Different-Phenotype (%)” value (U2OS [1]; [6]) was 98%, the “Total Cell Count” value (U2OS [1]; [6]) was 66 and the “Population Apoptotic (%)” value (U2OS [1]; [7]) was 36%. The “Population Fragmented Nuclei (%)” value (U2OS [1]; [7]) was 10%, the “Population Healthy Nuclei (%)” value (U2OS [1]; [7]) was 80% and the “Population Hoechst High Intensity Objects (%)” value (U2OS [1]; [7]) was 5%. The “Population Membrane Permeable-Phenotype (%)” value (U2OS [1]; [7]) was 3%, the “Population Mitochondria Different-Phenotype (%)” value (U2OS [1]; [7]) was 7% and the “Population Mitotic Cells (%)” value (U2OS [1]; [7]) was 63%. For the same compound, the “Population Normal (%)” value (U2OS [1]; [7]) was 94%, the “Population Tubulin-Different-Phenotype (%)” value (U2OS [1]; [7]) was 6% and the “Total Cell Count” value (U2OS [1]; [7]) was 221. The “Population Apoptotic (%)” value (U2OS [1]; [8]) was 60%, the “Population Fragmented Nuclei (%)” value (U2OS [1]; [8]) was 8% and the “Population Healthy Nuclei (%)” value (U2OS [1]; [8]) was 83%. For the same compound, the “Population Hoechst High Intensity Objects (%)” value (U2OS [1]; [8]) was 6%, the “Population Membrane Permeable-Phenotype (%)” value (U2OS [1]; [8]) was 5% and the “Population Mitochondria Different-Phenotype (%)” value (U2OS [1]; [8]) was 23%. For the same compound, the “Population Mitotic Cells (%)” value (U2OS [1]; [8]) was 40%, the “Population Normal (%)” value (U2OS [1]; [8]) was 93% and the “Population Pyknosed Nuclei (%)” value (U2OS [1]; [8]) was 8%. The “Population Tubulin-Different-Phenotype (%)” value (U2OS [1]; [8]) was 9%, the “Total Cell Count” value (U2OS [1]; [8]) was 157 and the “Population Apoptotic (%)” value (U2OS [1]; [9]) was 67%. For the same compound, the “Population Fragmented Nuclei (%)” value (U2OS [1]; [9]) was 27%, the “Population Healthy Nuclei (%)” value (U2OS [1]; [9]) was 48% and the “Population Hoechst High Intensity Objects (%)” value (U2OS [1]; [9]) was 16%. For the same compound, the “Population Membrane Permeable-Phenotype (%)” value (U2OS [1]; [9]) was 55%, the “Population Mitochondria Different-Phenotype (%)” value (U2OS [1]; [9]) was 100% and the “Population Mitotic Cells (%)” value (U2OS [1]; [9]) was 32%. The “Population Normal (%)” value (U2OS [1]; [9]) was 83%, the “Population Pyknosed Nuclei (%)” value (U2OS [1]; [9]) was 24% and the “Population Tubulin-Different-Phenotype (%)” value (U2OS [1]; [9]) was 100%. For the same compound, the “Total Cell Count” value (U2OS [1]; [9]) was 133, the “Population Apoptotic (%)” value (U2OS [1]; [10]) was 80% and the “Population Fragmented Nuclei (%)” value (U2OS [1]; [10]) was 16%. The “Population Healthy Nuclei (%)” value (U2OS [1]; [10]) was 65%, the “Population Hoechst High Intensity Objects (%)” value (U2OS [1]; [10]) was 8% and the “Population Membrane Permeable-Phenotype (%)” value (U2OS [1]; [10]) was 50%. The “Population Mitotic Cells (%)” value (U2OS [1]; [10]) was 20%, the “Population Normal (%)” value (U2OS [1]; [10]) was 91% and the “Population Pyknosed Nuclei (%)” value (U2OS [1]; [10]) was 17%. The “Total Cell Count” value (U2OS [1]; [10]) was 66, the “Population Fragmented Nuclei (%)” value (U2OS [1]; [11]) was 12% and the “Population Healthy Nuclei (%)” value (U2OS [1]; [11]) was 82%. For the same compound, the “Population Hoechst High Intensity Objects (%)” value (U2OS [1]; [11]) was 4%, the “Population Membrane Permeable-Phenotype (%)” value (U2OS [1]; [11]) was 4% and the “Population Mitochondria Different-Phenotype (%)” value (U2OS [1]; [11]) was 14%. For the same compound, the “Population Normal (%)” value (U2OS [1]; [11]) was 95%, the “Population Pyknosed Nuclei (%)” value (U2OS [1]; [11]) was 5% and the “Population Tubulin-Different-Phenotype (%)” value (U2OS [1]; [11]) was 7%. For the same compound, the “Total Cell Count” value (U2OS [1]; [11]) was 219, the “Population Apoptotic (%)” value (U2OS [1]; [12]) was 60% and the “Population Fragmented Nuclei (%)” value (U2OS [1]; [12]) was 4%. The “Population Healthy Nuclei (%)” value (U2OS [1]; [12]) was 84%, the “Population Hoechst High Intensity Objects (%)” value (U2OS [1]; [12]) was 5% and the “Population Membrane Permeable-Phenotype (%)” value (U2OS [1]; [12]) was 6%. For the same compound, the “Population Mitochondria Different-Phenotype (%)” value (U2OS [1]; [12]) was 25%, the “Population Mitotic Cells (%)” value (U2OS [1]; [12]) was 40% and the “Population Normal (%)” value (U2OS [1]; [12]) was 94%. The “Population Pyknosed Nuclei (%)” value (U2OS [1]; [12]) was 11%, the “Population Tubulin-Different-Phenotype (%)” value (U2OS [1]; [12]) was 10% and the “Total Cell Count” value (U2OS [1]; [12]) was 168. For the same compound, the “Population Apoptotic (%)” value (U2OS [1]; [13]) was 77%, the “Population Fragmented Nuclei (%)” value (U2OS [1]; [13]) was 33% and the “Population Healthy Nuclei (%)” value (U2OS [1]; [13]) was 17%. The “Population Hoechst High Intensity Objects (%)” value (U2OS [1]; [13]) was 23%, the “Population Membrane Permeable-Phenotype (%)” value (U2OS [1]; [13]) was 64% and the “Population Mitochondria Different-Phenotype (%)” value (U2OS [1]; [13]) was 94%. For the same compound, the “Population Mitotic Cells (%)” value (U2OS [1]; [13]) was 22%, the “Population Normal (%)” value (U2OS [1]; [13]) was 76% and the “Population Pyknosed Nuclei (%)” value (U2OS [1]; [13]) was 49%. For the same compound, the “Population Tubulin-Different-Phenotype (%)” value (U2OS [1]; [13]) was 100%, the “Total Cell Count” value (U2OS [1]; [13]) was 189 and the “Population Apoptotic (%)” value (U2OS [1]; [14]) was 100%. The “Population Fragmented Nuclei (%)” value (U2OS [1]; [14]) was 16%, the “Population Healthy Nuclei (%)” value (U2OS [1]; [14]) was 62% and the “Population Hoechst High Intensity Objects (%)” value (U2OS [1]; [14]) was 18%. For the same compound, the “Population Membrane Permeable-Phenotype (%)” value (U2OS [1]; [14]) was 58%, the “Population Mitochondria Different-Phenotype (%)” value (U2OS [1]; [14]) was 87% and the “Population Mitotic Cells (%)” value (U2OS [1]; [14]) was 0%. The “Population Normal (%)” value (U2OS [1]; [14]) was 81%, the “Population Pyknosed Nuclei (%)” value (U2OS [1]; [14]) was 20% and the “Population Tubulin-Different-Phenotype (%)” value (U2OS [1]; [14]) was 93%. The “Total Cell Count” value (U2OS [1]; [14]) was 94, the “Growth Rate” value (HEK-293T; [15]) was 0 and the “Growth Rate” value (HEK-293T; [16]) was 0. The “Growth Rate” value (HEK-293T; [17]) was 0, the “Growth Rate” value (HEK-293T; [18]) was 0 and the “Growth Rate” value (Fibroblast; 0 h, replicate number 1, timepoint 0 hours) was 0. For the same compound, the “Growth Rate” value (Fibroblast; [15]) was 0, the “Growth Rate” value (Fibroblast; [16]) was 0 and the “Growth Rate” value (Fibroblast; [17]) was 0. The “Growth Rate” value (Fibroblast; [18]) was 0, the “Growth Rate” value (U2OS [2]; [15]) was 0 and the “Growth Rate” value (U2OS [2]; [16]) was 0. For the same compound, the “Growth Rate” value (U2OS [2]; [17]) was 0 and the “Growth Rate” value (U2OS [2]; [18]) was 0.
